Published values of several laboratories.
Each line is one published result; the experiments were not run side by side.
Target: Serine/threonine-protein kinase 4 (STK4, Homo sapiens, UniProt Q13043)
Residues used in one study (Q13043 1-487): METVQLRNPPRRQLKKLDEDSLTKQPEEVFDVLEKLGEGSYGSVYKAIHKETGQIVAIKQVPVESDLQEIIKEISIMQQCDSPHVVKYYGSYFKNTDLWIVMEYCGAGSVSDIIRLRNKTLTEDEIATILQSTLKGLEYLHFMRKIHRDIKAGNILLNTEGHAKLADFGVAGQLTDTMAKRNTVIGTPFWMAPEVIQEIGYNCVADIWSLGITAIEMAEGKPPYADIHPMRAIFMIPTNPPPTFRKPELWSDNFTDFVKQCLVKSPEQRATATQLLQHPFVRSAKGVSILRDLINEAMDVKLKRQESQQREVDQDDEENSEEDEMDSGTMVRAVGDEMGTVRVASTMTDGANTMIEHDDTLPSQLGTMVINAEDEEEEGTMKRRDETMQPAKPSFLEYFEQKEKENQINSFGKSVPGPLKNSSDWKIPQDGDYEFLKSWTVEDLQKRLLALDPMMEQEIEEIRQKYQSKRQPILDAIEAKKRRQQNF

COc1ccc2oc(-c3ccc4nc(N)oc4c3)c/c(=N\c3ccccc3NC(=O)CCN)c2c1
remaining binding (binding; 1 µM): 111%

CN1CCN(C(=O)c2ccc(NC(=O)Nc3ccc(N(C)c4ccnc(Nc5ccc(CS(C)(=O)=O)cc5)n4)cc3)cc2)CC1
remaining binding (binding; competition with immobilised ligand; 1 µM): 96%

C1=C/COCc2cc(ccc2OCCN2CCCC2)Nc2nccc(n2)-c2cccc(c2)COC/1
remaining signal (cell-free assay; 0.1 µM): 100%

Cc1cc(O)c(-c2ccc([C@@H](C)CN(C)C)cc2)c2c1[nH]c(=O)c1sccc12
inhibition (enzyme activity; inhibitor; 0.1 µM): -0.517%

CCCCC(=O)Nc1ccc(-c2ccc3ncn(CCC)c(=O)c3c2)cn1
remaining binding (binding; competition with immobilised ligand; 0.5 µM): 95%

CO[C@@H]1[C@H](N(C)C(=O)c2ccccc2)C[C@H]2O[C@]1(C)n1c3ccccc3c3c4c(c5c6ccccc6n2c5c31)C(=O)NC4
inhibition (enzyme activity; inhibitor; 1 µM): 78%

COc1ccc2[nH]c3c4[nH]c5ccc(OC)cc5c4c4c(c3c2c1)C(=O)NC4=O
remaining binding (binding; competition with immobilised ligand; 1 µM): 100%

C=CC(=O)N1CCC([C@@H]2CCNc3c(C(N)=O)c(-c4ccc(Oc5ccccc5)cc4)nn32)CC1
inhibition (enzyme activity; inhibitor; 1 µM): 0%

C#Cc1cc(-c2cc(Nc3nc(N[C@@H](C)c4ccc(F)cn4)ncc3Cl)n[nH]2)ccc1C=O
inhibition (enzyme activity; inhibitor; 0.2 µM): 54.5%
